Experimental data pooled from the literature.
Compare with care: the assays were run in different laboratories. pIC50: −log10 of the molar value.
Cell line: Vero
Observed: cell growth or viability

Structure (SMILES) | method | time | quantity | value
O=[N+]([O-])c1ccc(-c2nn(-c3ccccc3)c3sc(NC(c4ccccc4O)P(=O)(Oc4ccccc4)Oc4ccccc4)nc23)cc1 (stereo not drawn) | SRB |  | pIC50 | < 4.00
N#CCCOc1ccc(Oc2ccccc2)cc1 |  | 72 h | CC50 | > 20 µM
CN(CC[C@H](N)CC(=O)N[C@H]1C=C[C@H](n2ccc(N)nc2=O)O[C@@H]1C(=O)O)C(=N)N |  |  | pIC50 | 4.86
NNC(=O)c1ccncc1 |  | 18 h | IC50 | 18000 µg/mL
C[C@H]1O[C@H](O[C@H]2CC[C@H](n3ccc(NC(=O)c4ccc(NC(=O)[C@@](C)(N)CO)cc4)nc3=O)O[C@@H]2C)[C@H](O)[C@@H](O)[C@@H]1N(C)C |  |  | pIC50 | < 4.00
CO[C@H]1/C=C/O[C@@]2(C)Oc3c(C)c(O)c4c(O)c(c(/C=N/N5CCN(C)CC5)c(O)c4c3C2=O)NC(=O)/C(C)=C\C=C\[C@H](C)[C@H](O)[C@@H](C)[C@@H](O)[C@@H](C)[C@H](OC(C)=O)[C@@H]1C |  |  | pIC50 | 3.95
CCCCCCCCn1cc(CN2CCC3(CC2)OCCO3)c2ccc(OC)cc21 |  |  | pIC50 | 4.34
Nc1nc(N)c(CNCCc2cccc(F)c2)c(C2CC2)n1 | SRB |  | pIC50 | < 4.00
CN(C)c1ccc(C(Nc2nc3c(-c4ccc([N+](=O)[O-])cc4)nn(-c4ccccc4)c3s2)P(=O)(Oc2ccccc2)Oc2ccccc2)cc1 (stereo not drawn) | SRB |  | pIC50 | < 4.00
Cn1cc2c3c1C(=O)C(N)=C(Cl)C3=NCC2 | MTT | 72 h | pIC50 | < 4.67
Nc1nc(N)c(CNCCc2ccc(Cl)cc2Cl)c(C2CC2)n1 | SRB |  | pIC50 | 4.51
FC(F)(F)Oc1ccc(Oc2ccc(CNCCNC3C4CC5CC(C4)CC3C5)cc2)cc1 (stereo not drawn) |  | 18 h | IC50 | 3.9 µg/mL
Nc1nc(N)c(CNCCc2ccccc2Cl)c(C2CC2)n1 | SRB |  | pIC50 | 4.17
[C-]#[N+]C(C)(C)C[C@@H]1C[C@H](C)[C@H]2CC[C@H](C)[C@@]3([N+]#[C-])CCC(=C)[C@@H]1[C@H]23 |  |  | pIC50 | 4.00
Nc1nc(N)c(CNCCc2ccc(Cl)c(Cl)c2)c(C2CC2)n1 | SRB |  | pIC50 | 4.68
N#CCCCOc1ccc(Oc2ccccc2)cc1 |  | 72 h | CC50 | > 20 µM
CSc1c2c3c(n1C)C(=O)C(=O)C(Cl)=C3NCC2 | MTT | 72 h | pIC50 | < 4.75
COc1ccccc1CCNCc1c(N)nc(N)nc1C1CC1 | SRB |  | pIC50 | < 4.00
